Laboratory results: ChEMBL document CHEMBL3351414, “Novel 9'-substituted-noscapines: synthesis with Suzuki cross-coupling, structure elucidation and biological evaluation” (Eur J Med Chem, 2014)
Active and inactive are the calls of the source. No cut-off for these calls is given here.

Experiments:
HeLa [1] = assay: Effect on cell morphology in human HeLa cells at 25 uM after 24 hrs using phalloidin staining by confocal microscopy; format: functional, cell-based
Method in brief: (§1)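 After 24 h at 25 µM, HeLa cells were stained with anti-PCM1 and Alexa-conjugated secondary antibody, with phalloidin-tetramethylrhodamine B for actin and DAPI for nuclei. Cells were imaged by confocal microscopy at 60×.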

CA46 [2] = assay: Cell cycle arrest in human CA46 cells assessed as accumulation at G2/M phase at 5 times IC50 by flow cytometry; format: functional
Jurkat [3] = assay: Cell cycle arrest in human Jurkat cells assessed as accumulation at G2/M phase at 10 to 25 uM after 24 hrs by flow cytometry; format: functional, cell-based
Method in brief: (§2)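 5×10^5 HeLa or Jurkat cells exposed to graded compound concentrations for 24 h. Cells were fixed in ice-cold 70% ethanol, lysed with RNase A/0.1% Triton X-100 buffer and stained with propidium iodide. DNA content was read by flow cytometry. Phase percentages are mean ± SEM of three independent experiments.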

PBL [4] = assay: Cytotoxicity against PHA-stimulated human PBLs assessed as reduction in cell growth; format: cell-based
Method in brief: (§3)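 Peripheral blood lymphocytes from healthy donors, tested either resting (no PHA) or PHA-stimulated. Value is the concentration reducing cell growth by 50%, mean ± SEM of three separate experiments.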

[5] = Antiproliferative activity against human RS4:11 cells assessed as reduction in cell viability after 72 hrs by MTT assay; format: functional, cell-based; conditions: RS4-11, 72 h
Method in brief: (§4)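 Cells kept in RPMI-1640 (Jurkat, SEM, RS4;11) or DMEM (A549, HeLa, IGROV-1, HT-29) with 10% FBS plus penicillin/streptomycin. 8×10^3 cells per well were left 18 h at 37 °C in 5% CO2. Medium was then replaced with fresh medium holding graded compound concentrations from 10 mM DMSO stocks. Cells were incubated 72 h and viability read by MTT. IC50 is the mean ± SEM from dose–response curves of at least three independent experiments.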

CCRF-CEM = assay: Antiproliferative activity against human CEM cells assessed as reduction in cell viability after 72 hrs by MTT assay; format: functional, cell-based
HeLa [6] = assay: Effect on PCM1 protein in human HeLa cells assessed as accumulation of pericentriolar material at 25 uM after 24 hrs by immunofluorescence microscopy; format: functional, cell-based; method in brief: as §1
CA46 [7] = assay: Antiproliferative activity against human CA46 cells assessed as reduction in cell viability after 72 hrs by MTT assay; format: functional, cell-based; conditions: CA46, 72 h
A549 = assay: Antiproliferative activity against human A549 cells assessed as reduction in cell viability after 72 hrs by MTT assay; format: functional, cell-based; conditions: A549, 72 h; method in brief: as §4
HT-29 = assay: Antiproliferative activity against human HT-29 cells assessed as reduction in cell viability after 72 hrs by MTT assay; format: functional, cell-based; conditions: HT-29, 72 h; method in brief: as §4
HeLa [8] = assay: Cell cycle arrest in human HeLa cells assessed as accumulation at G2/M phase at 25 uM after 24 hrs by flow cytometry; format: functional; method in brief: as §2
HeLa [9] = assay: Cell cycle arrest in human HeLa cells assessed as accumulation at G2/M phase after 24 hrs by flow cytometry; format: functional, cell-based; method in brief: as §2
HeLa [10] = assay: Antiproliferative activity against human HeLa cells assessed as reduction in cell viability after 72 hrs by MTT assay; format: functional, cell-based; method in brief: as §4
Jurkat [11] = assay: Cell cycle arrest in human Jurkat cells assessed as accumulation at G2/M phase after 24 hrs by flow cytometry; format: functional, cell-based; method in brief: as §2
Tubulin [12] = target: T1, Tubulin (Bos taurus, UniProt Q6B856+Q862L2+Q862F3); assay: Inhibition of bovine brain tubulin assessed as rate of assembly preincubated for 15 mins by turbidimetry
Method in brief: (§5)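 Bovine brain tubulin at 10 µM (1.0 mg/mL) in 0.8 M monosodium glutamate pH 6.6 with 4% DMSO and varying compound was preincubated 15 min at 30 °C, then chilled. GTP was added to 0.4 mM final and the temperature jumped from 0 to 30 °C. Turbidity was followed at 350 nm, scoring either maximum rate or extent of assembly at 20 min.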

[13] = Antiproliferative activity against human SEM cells assessed as reduction in cell viability after 72 hrs by MTT assay; format: functional, cell-based; method in brief: as §4
LoVo = assay: Antiproliferative activity against human LoVo cells assessed as reduction in cell viability after 72 hrs by MTT assay; format: functional, cell-based
Tubulin (Bos taurus) = Tubulin (Bos taurus) (UniProt Q6B856+Q862L2+Q862F3); assay: Displacement of [3H]colchicine from bovine brain tubulin at 500 uM after 10 mins by liquid scintillation counting
CA46 [14] = assay: Cell cycle arrest in human CA46 cells assessed as reduction in mitotic index by Giemsa staining method relative to control; format: functional; design: scale not given: the % may be the effect or the level left
Method in brief: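 CA46 Burkitt lymphoma cells grown in RPMI 1640 with 17% FBS and 2 mM L-glutamine at 37 °C, 5% CO2, treated 16 h. Cells were swollen 10 min in half-strength PBS, fixed in 0.5% acetic acid–1.5% ethanol, then spread from 25% acetic acid/75% ethanol. Slides were Giemsa-stained. Mitotic cells were those with condensed chromosomes and no nuclear membrane, with ≥200 cells counted per condition.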

HeLa [15] = assay: Effect on cell morphology in human HeLa cells assessed as disorganization of actin filament at 25 uM after 24 hrs by confocal microscopy relative to control; format: functional, cell-based; method in brief: as §1
HeLa [16] = assay: Disruption of microtubule network in human HeLa cells assessed as induction of spherical morphology at 25 uM after 24 hrs by immunofluorescence microscopy; format: cell-based
Method in brief: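 HeLa cells exposed 24 h at 25 µM, fixed in cold 4% formaldehyde for 15 min, and stained with anti-β-tubulin plus Alexa-conjugated secondary antibody, with DAPI counterstain. Cells were imaged by confocal microscopy.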

PBL [17] = assay: Cytotoxicity against resting human PBLs assessed as reduction in cell growth; format: cell-based; method in brief: as §3
HeLa [18] = assay: Cell cycle arrest in human HeLa cells assessed as accumulation at G2/M phase at 10 to 25 uM after 24 hrs by flow cytometry; format: functional, cell-based; method in brief: as §2
Tubulin [19] = target: T1, Tubulin; assay: Inhibition of bovine brain tubulin assessed as extent of assembly preincubated for 15 mins by turbidimetry; method in brief: as §5
IGROV-1 = assay: Antiproliferative activity against human IGROV1 cells assessed as reduction in cell viability after 72 hrs by MTT assay; format: functional, cell-based; conditions: IGROV-1, 72 h; method in brief: as §4

COc1cccc(-c2c3c(c(OC)c4c2OCO4)[C@H]([C@H]2OC(=O)c4c2ccc(OC)c4OC)N(C)CC3)c1
Activity (HeLa [1]): Active
Activity (CA46 [2]): >80%
Activity (Jurkat [3]): Active
IC50 (PBL [4]): > 200 µM
IC50 [5]: 7.1 µM
IC50 (CCRF-CEM): 22.3 µM
Activity (HeLa [6]): Active
IC50 (CA46 [7]): 20 µM
IC50 (A549): > 100 µM
IC50 (HT-29): 36.1 µM
Activity (HeLa [8]): >80%
Activity (HeLa [9]): Dose-dependent effect
IC50 (HeLa [10]): 8.9 µM
Activity (Jurkat [11]): Dose-dependent effect
IC50 (Tubulin [12]): 170 µM
IC50 [13]: 13 µM
IC50 (LoVo): 29.4 µM
inhibition (Tubulin (Bos taurus)): 38%
Activity (CA46 [14]): 28%
Activity (HeLa [15]): Active
Activity (HeLa [16]): 70%
IC50 (PBL [17]): > 200 µM
Activity (HeLa [18]): Active
IC50 (Tubulin [19]): > 400 µM
IC50 (IGROV-1): 57.2 µM
